HTRA1 inh: blocks human HTRA1 serine peptidase | Q92743 | recombinant HTRA1, FP-rhodamine activity-based probe, fluorescence polarization | inhibition, % at 5.96 µM | 340,000 compounds, 0.5% hits | AID 504803; in the data active = inhibition above about 36%;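 note: 0% = enzyme with DMSO and 100% = wells lacking enzyme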
TCR-CD3 inh: blocks the human TCR-CD3 interaction. TAMRA-labeled TCR probe fluorescence, biochemical. inhibition, % at 9.4 µM. 360,000 compounds, 0.37% hits. AID 651800;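 note: recombinant mutant TCR 2C K166C tagged with TAMRA read by polarization; 0% = receptor in buffer alone and 100% = receptor with positive control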
SIAE primary: human SIAE inhibition, primary screen; Q9HAT2; SIAE FP-Rh probe binding, fluorescence polarization; inhibition, % at 9.66 µM; 370,000 compounds, 0.69% hits;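 active = inhibition above a cutoff: mean of compounds within the control limits plus 3 SD of those, cut at about 17% in these data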;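 note: 0% = plate median of compound wells and 100% = probe without SIAE protein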
mABHD4 FP: inhibitors of mouse ABHD4; AID 720543; inhibition, % at 8.92 µM; Q8VD66; 370,000 compounds, 0.54% hits; purified mABHD4, FP-Rh probe fluorescence polarization;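 active = inhibition exceeding the mean over every tested compound plus 3 SD, cut at about 30% in these data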;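 note: 0% = plate median of compound wells and 100% = S159A mutant with DMSO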
Target sequence (Q8VD66 whole entry, looked up): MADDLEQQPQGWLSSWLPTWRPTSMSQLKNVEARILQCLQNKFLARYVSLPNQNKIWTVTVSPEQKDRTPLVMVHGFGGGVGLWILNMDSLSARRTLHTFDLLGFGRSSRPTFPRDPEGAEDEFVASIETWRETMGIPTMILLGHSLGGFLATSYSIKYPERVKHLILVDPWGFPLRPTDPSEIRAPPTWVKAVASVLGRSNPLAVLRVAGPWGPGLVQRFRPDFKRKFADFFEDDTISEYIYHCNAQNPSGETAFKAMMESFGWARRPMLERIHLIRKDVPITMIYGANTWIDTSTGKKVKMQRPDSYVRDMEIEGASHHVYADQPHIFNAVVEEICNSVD
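Test system: mouse ABHD4 enzyme, wild type. Reagent: FP-Rh fluorescent activity-based probe, added after compound pre-incubation. Timing: pre-incubation 45 min, probe exposure 60 min, at 25 °C. Technique: FP readout, ex 525 nm / em 598 nm. Benchmarks: high control S159A mutant with DMSO, low control median of compound wells.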
PRMT1 inh: inhibitors of human PRMT1; 370,000 compounds, 1.3% hits; AID 652257; Q99873; recombinant PRMT1, activity-based probe fluorescence polarization; inhibition, % at 2.79 µM;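 active = inhibition above about 21% made by adding two undisclosed values, limit read from the data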
HTRA1 inh conf: confirmation of human HTRA1 inhibitors; inhibition, % at 5.96 µM; shares compounds with HTRA1 inh; AID 540248; recombinant HTRA1, FP-rhodamine activity-based probe, fluorescence polarization; 1,600 compounds, 66% hits;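 active = mean inhibition over three repeats above a set limit taken from the earlier primary screen, cut at about 37% in these data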;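 note: 0% = HTRA1 with DMSO and 100% = wells lacking HTRA1; inhibitors block probe binding so polarization drops and inhibition rises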
BSA TAMRA ctr: BSA probe counter-screen for TCR-CD3 inhibitors | TAMRA-labeled BSA probe fluorescence counterscreen | shares compounds with TCR-CD3 inh | inhibition, % at 9.4 µM | AID 652035 | 1,200 compounds, 10% hits; in the data active = inhibition above about 23%;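 note: 0% = buffer low control and 100% = reference high control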
TCR-CD3 inh conf: confirmation of human TCR-CD3 interaction inhibitors. shares compounds with TCR-CD3 inh. TAMRA-labeled TCR probe fluorescence binding assay. inhibition, % at 9.4 µM. 1,200 compounds, 48% hits
* hit, by the source's call; . = no result given. This is a sample that favours compounds with a hit; in the whole collection about 2.5% have one here. Cut-off read from the data, not from the text of the source, unless noted: active = inhibition above about 19%; inactive = the rest.

SMILES	HTRA1 inh	TCR-CD3 inh	SIAE primary	mABHD4 FP	PRMT1 inh	HTRA1 inh conf	others
CCCC1CCC2(CC1)CCC2OC(=O)Nc1cccc(C(F)(F)F)c1 (stereo unspecified)	.	.	-2	-16	2	.
COc1ccc(C2C(C(=O)Nc3cc(OC)c(OC)c(OC)c3)CCC(=O)N2c2ccc(OC)cc2)cc1 (stereo unspecified)	.	.	7	2	0	.
O=c1oc2ccccc2c2oc3cc(O)c(O)cc3c12	82*	21*	3	55*	5	77*	BSA TAMRA ctr=-3;TCR-CD3 inh conf=31*
Cc1ccc(CNc2ccc(O)cc2)cc1	60*	27*	48*	68*	16	27	BSA TAMRA ctr=-1;TCR-CD3 inh conf=2
OC(c1ccccc1)(c1ccccc1)C1CCN(CCCNc2ccccc2Br)CC1	.	.	-2	11	-3	.
CN(C)c1ccnc2c[cH-]cc12.[Fe].c1ccc(-[c-]2[c-](-c3ccccc3)[c-](-c3ccccc3)[c-](-c3ccccc3)[c-]2-c2ccccc2)cc1 (stereo unspecified)	37*	5	9	26	-1	57*
NNc1ccc([N+](=O)[O-])c2[nH][nH]c(=O)c12	52*	50*	5	54*	40*	49*	BSA TAMRA ctr=-18;TCR-CD3 inh conf=106*
Brc1ccc(C2Nc3cccc4cccc(c34)N2)cc1	5	-5	2	9	13	.
O=c1cc(-c2ccc(O)c(O)c2)oc2ccc3ccccc3c12	69*	56*	4	23	5	70*	BSA TAMRA ctr=-6;TCR-CD3 inh conf=48*
C=CCn1c(SCC(=O)c2ccc(O)c(O)c2)nnc1-c1cccc(Cl)c1	56*	9	3	23	8	73*
O=C(NCCc1c[nH]c2ccccc12)OCc1cn(Cc2cc(F)cc(F)c2)nn1	.	.	6	-8	1	.
Cc1onc(-c2c(F)cccc2Cl)c1-c1ncc(-c2ccc(Cl)cc2)o1	.	-3	-5	-1	16	.
O=C(N/N=C/c1cccnc1)c1cc(O)c(O)c(O)c1	45*	32*	1	22	14	12	BSA TAMRA ctr=-6;TCR-CD3 inh conf=20*
CCOC(=O)N1CCC(=NNC(=O)c2cc3ccccc3cc2O)CC1	43*	2	13	23	3	15
COC(=O)c1cccc2c([N+](=O)[O-])c(NC(C)=O)cc(C(=O)OC)c12	.	7	-4	7	0	.
COCCCN1C(=O)[C@H](CC(=O)NCc2ccc(C)o2)[C@]2(C(=O)OC)CCCCC=C12	.	.	0	0	4	.
CCC1=NN(C(=O)c2ccccc2O)C(O)(c2ccccc2)C1 (stereo unspecified)	54*	40*	16	13	13	65*	BSA TAMRA ctr=-8;TCR-CD3 inh conf=30*
COc1cc(-c2csc(N3CCC(C(N)=O)CC3)n2)cc(OC)c1OC	.	.	2	8	-2	.
O=C(N/N=C/c1ccc([N+](=O)[O-])o1)c1sc2ccccc2c1Cl	52*	7	-1	27	15	55*
CN1[C@@H](Cc2ccccc2)COc2cccc(F)c2S1(=O)=O	.	.	-6	0	1	.
Cc1cc(C)c2nc(NNC(=O)c3ccc(S(=O)(=O)N4CCCC(C)C4)cc3)sc2c1 (stereo unspecified)	51*	-3	3	-1	3	54*
Oc1ccc(-c2csc(Nc3ncccn3)n2)cc1O	54*	32*	-2	14	9	59*	BSA TAMRA ctr=-19;TCR-CD3 inh conf=17
O=C(O)c1ccc2c(c1)[C@@H]1C=CC[C@@H]1[C@H](c1ccccn1)N2	47*	25*	17*	70*	70*	22
COCCOC(=O)N(C)C[C@@H]1OCCCC[C@H](C)Oc2ccc(NC(=O)Nc3ccccc3)cc2C(=O)N([C@@H](C)CO)C[C@H]1C	.	.	0	2	-4	.
C=CCn1c(COc2ccc(C)cc2)nnc1SCC(=O)c1ccc(-c2ccccc2)cc1	.	.	-2	-3	-2	.
SMILES	HTRA1 inh	TCR-CD3 inh	SIAE primary	mABHD4 FP	PRMT1 inh	HTRA1 inh conf	others
COCCCN1C(=O)[C@H](CC(=O)N2CCC(c3ccccc3)CC2)[C@]2(C(=O)OC)CCCCC=C12	.	.	-8	0	-4	.
COc1ccc(CN2C(NC(=O)OCc3ccccc3)=NC3=CC(C)(C)n4c(=O)n(-c5ccccc5)c(=O)n4C32)c(OC)c1 (stereo unspecified)	.	.	3	3	0	.
CCn1c(SCC(=O)NN=Cc2c(C)nn(-c3ccccc3)c2C)nnc1-c1ccc(OC)c(OC)c1	.	.	3	6	0	.
O=C(N/N=C/c1cc(Br)cc(Cl)c1O)c1ccc2c(c1)OCO2	42*	38*	-1	6	-4	14	BSA TAMRA ctr=-6;TCR-CD3 inh conf=29*
Nc1ncnc2c1ncn2C1OC(C(=O)NC2CC2)C(O)C1O (stereo unspecified)	5	0	-1	4	-4	.
Cc1ccc2nc(NNC(=O)c3ccc(S(=O)(=O)N4CCc5ccccc5C4)cc3)sc2c1	49*	-4	-6	-1	-3	26
S=c1[nH]nc(-c2n[nH]c3c2CCC3)n1N=Cc1cccs1	.	.	4	0	7	.
CCOC(=O)c1c(/N=C/c2cc(OC)cc([N+](=O)[O-])c2O)sc(C)c1C	12	5	6	1	4	.
Cc1ccc(C2=NC(=O)/C(=C/c3cc(O)c(O)c(Br)c3)S2)cc1	67*	33*	-6	22	23*	71*	BSA TAMRA ctr=-10;TCR-CD3 inh conf=47*
COc1ccc2c(c1)CNC2CS(=O)(=O)NCc1ccccc1 (stereo unspecified)	.	.	2	0	-4	.
CC(=O)c1cc(-c2ccccc2)n(CC(=O)NCc2ccccc2)c1C	.	.	8	1	-11	.
Oc1c(Br)cc(Br)c2cccnc12	58*	-6	27*	28	0	59*
O=C(N/N=C/c1c(O)ccc2ccccc12)c1ccc[n+](CCO)c1	52*	26*	7	11	1	50*	BSA TAMRA ctr=-10;TCR-CD3 inh conf=17
COc1cc(O)c(/C=N/NC(=O)c2ccncc2)c(OC)c1[N+](=O)[O-]	10	19*	2	14	1	.	BSA TAMRA ctr=0;TCR-CD3 inh conf=31*
C/C(=N\NC(=O)CCc1ccccc1)C1C(=O)c2ccccc2C1=O	13	19*	3	20	1	.	BSA TAMRA ctr=-6;TCR-CD3 inh conf=5
CCCCCCNC(=O)C1CSCCS(=O)(=O)N1Cc1ccccc1 (stereo unspecified)	.	.	-2	-4	-4	.
CCCCn1c(SCC(=O)c2ccc(O)c(O)c2)nc2ccsc2c1=O	59*	.	.	.	.	61*
CC1(C)c2ccccc2N2CCC(=O)NC21/C=C/c1ccco1 (stereo unspecified)	9	19*	-5	-9	20	.	BSA TAMRA ctr=3;TCR-CD3 inh conf=8
O=C(Oc1cccc2cccnc12)c1cccc([N+](=O)[O-])c1	15	2	6	1	-2	.

Screening results deposited in PubChem BioAssay by The Scripps Research Institute Molecular Screening Center.
